Source: PubChem BioAssay (Sanford-Burnham Center for Chemical Genomics)
Only some compounds are listed: those with a hit (about 2.4% of all), similar ones and a draw of the others.
SUMO1-SIM PPI = alters human SUMO1 binding to SIM partners; P63165; SUMO1 binding to a labelled peptide, TR-FRET, 1 h; inhibition, % at 20 µM; 360,000 tested, 0.33% active; in the data active = inhibition above about 37%
LMPTP block = LMPTP (human) inhibition. inhibition, % at 20 µM. AID 651560. P24666. recombinant LMPTP-A, OMFP fluorogenic substrate, fluorescence intensity. 360,000 tested, 0.22% active;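 active = compounds that cut the enzyme signal by at least half of the control window in the single-dose screen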
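Assay system: LMPTP-A phosphatase enzyme | Input: 0.625 nM enzyme | Also added: Fluorogenic phosphatase substrate OMFP at 400 µM final | Compound dosing: One test concentration per compound, 20 µM, with 3% DMSO overall | Schedule: 50 min enzyme reaction at room temperature, protected from light | Signal: Fluorescence intensity | Benchmarks: no-enzyme and uninhibited controls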
DNMT1 inh = blocks human DNA methyltransferase DNMT1; DNMT1 molecular beacon, Hinp1I cleavage, fluorescence; inhibition (reported as % activation of signal), % at 10 µM; 360,000 tested, 0.83% active; AID 588458; in the data active = inhibition above about 50%
Scp1 inh = blocks human Scp-1 phosphatase activity. 340,000 tested, 0.88% active. Recombinant Scp1, phosphopeptide, malachite green phosphate absorbance. AID 493091. inhibition, % at 20 µM. Q9GZU7;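 active = inhibition above about 50% at 20 µM, limit read from the data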
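Times: enzyme reaction 45 min at room temperature, colour 5 min, stabilisation 30 min. Material: SCP-1 catalytic fragment, aa 76-261. Medium: Acidic Tris acetate buffer with magnesium and detergent. Signal: colorimetric free-phosphate detection, absorbance 630 nm. Read-out basis: % inhibition of SCP-1 phosphate liberation. Reagent: Phosphorylated 17-residue peptide substrate.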
STEP inh = blocks human striatal-enriched tyrosine phosphatase. P54829. recombinant STEP, OMFP fluorogenic substrate, fluorescence. 360,000 tested, 0.25% active. AID 588621. inhibition, % at 20 µM;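 active = inhibition at 20 µM, scaled per plate between control wells, above about 37%, limit read from the data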
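Assay system: isolated STEP enzyme / Timing: 20 min at room temperature, dark / Doses: 20 µM, 1% DMSO / Technique: fluorescence intensity, excitation 480 nm, emission 540 nm / Reagent: fluorogenic phosphatase substrate OMFP at 25 µM final / Measure: percent inhibition scaled to no-enzyme and uninhibited-enzyme controls, plate-pattern corrected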
NadD inh = NadD (S. aureus) enzyme inhibition | purified NadD enzyme, colorimetric absorbance read-out | inhibition, % at 20 µM | 360,000 tested, 0.78% active | AID 602399; in the data active = inhibition above about 26%
NadD inh conf = NadD (S. aureus) inhibition, single concentration confirmation; shares compounds with NadD inh; purified S. aureus NadD, colorimetric enzyme assay; inhibition, % at 20 µM; 2,000 tested, 13% active; AID 624309; in the data active = inhibition mostly above about 42%, no sharp cut-off; inactive = mostly below about 42%
Numbers stand for hits; – = inactive; · = not tested or not shown.

SMILES | SUMO1-SIM PPI | LMPTP block | DNMT1 inh | Scp1 inh | STEP inh | NadD inh | NadD inh conf
CCOC(=O)c1sc(NC(=O)c2cccc(S(=O)(=O)N3CCc4ccccc43)c2)c(C#N)c1C | – | – | – | – | – | 36 | –
COC(=O)c1c(NC(=O)C2SC(=NC3CCCCC3)C(C(N)=O)=C2N)sc2c1CCCC2 (stereo unspecified) | – | – | – | – | – | 38 | –
O=C(Nc1nnc(SCc2ccc(F)cc2)s1)C1Cc2ccccc2CN1C(=O)c1ccco1 (stereo unspecified) | – | – | – | – | – | 60 | 52
COc1ccc(N2CCN(C3CCCN(C(=O)C4=C(C)OCCO4)C3)CC2)cc1 (stereo unspecified) | – | – | – | – | – | – | ·
CN1CCN(c2ccc(Nc3ccnc4cc(Cl)ccc34)cc2)CC1 | – | – | – | – | – | – | ·
NC(=S)N/N=C/c1ccc(-c2ccc([N+](=O)[O-])cc2)o1 | – | – | – | – | – | 33 | –
COC1OC2COC(c3ccccc3)OC2C2OC(c3ccccc3)OC12 (stereo unspecified) | – | – | – | · | – | – | ·
O=C(Nc1ccc(Cl)c(Cl)c1)Nc1ccc([N+](=O)[O-])cn1 | – | – | – | – | – | 34 | –
CCOC(=O)C1=C(C)N=c2s/c(=C\c3ccc(O)c([N+](=O)[O-])c3)c(=O)n2C1c1ccccc1OC (stereo unspecified) | – | – | – | – | – | 38 | –
CCCCNc1c(-c2ccc(OC)c(SC3CCCCC3)c2)nc2ccc(C)cn12 | – | – | – | – | – | – | ·
Nc1nc2c(Cl)ccc(Cl)c2s1 | – | – | – | – | – | – | ·
Fc1ccc(-[n+]2nc(Nc3ccccc3)sc2-c2c(Cl)cccc2Cl)cc1 | – | – | – | – | – | – | ·
c1ccc2cc(-c3cc4ccccn4c3)ccc2c1 | – | – | – | – | – | 35 | –
Cc1ccc(-c2cc(-c3ccccc3)c(C#N)c(N)n2)o1 | – | – | – | – | – | 41 | –
CC(C)(C)c1ccc(-c2cc(C(=O)NNC(=O)Nc3ccccc3)c3ccccc3n2)cc1 | – | – | – | – | – | 37 | –
N=C1SC(c2ccccc2)C(=O)N1c1ncc(Cc2ccccc2Cl)s1 (stereo unspecified) | – | – | – | – | – | 50 | 50
COc1cc2c(cc1NC(=O)CSc1ccccc1)oc1ccccc12 | – | – | – | – | – | – | ·
C/C(=N/NC(=O)CNC(=O)c1cccnc1)c1ccc(Cl)c(Cl)c1 | – | – | – | – | – | – | ·
NC(=S)NNc1cccc2cccnc12 | – | 50 | – | – | – | 34 | –
NS(=O)(=O)c1ccc(-n2nncc2-c2ccco2)cc1 | – | – | – | – | – | – | ·
O=C(CN1CCCCC1)Nc1nnc(-c2ccc([N+](=O)[O-])cc2)s1 | – | – | – | – | – | 33 | –
C#CCn1c(O)c(N=NC(=O)CNC(=O)c2cccnc2)c2ccccc21 | – | – | – | – | – | – | ·
COCCn1c(C)cc(C2=NNC(=Nc3ccccc3)SC2)c1C | – | – | – | – | – | 36 | –
Cc1nn(-c2ccccc2)c(C)c1/C=C/C(=O)OCC(=O)Nc1ncc(C(F)(F)F)cc1Cl | – | – | – | – | – | – | ·
CC1CCc2c(cnc3ncnn23)C1 (stereo unspecified) | – | – | – | – | – | – | ·
SMILES | SUMO1-SIM PPI | LMPTP block | DNMT1 inh | Scp1 inh | STEP inh | NadD inh | NadD inh conf
Cn1ccnc1COc1ccc(/C=N/O)cc1 | – | – | – | – | – | – | ·
COC(=O)c1ccc(NC(C)C(=O)OC)c([N+](=O)[O-])c1 (stereo unspecified) | – | – | – | – | – | – | ·
CC(C)N1CCC(C)(C(=O)Nc2ccc(-n3cccc3)cc2)C1 (stereo unspecified) | – | – | – | · | – | – | ·
O=[N+]([O-])c1ccc2[nH]cc(S(=O)(=O)N3CCN(c4cccc(Cl)c4)CC3)c2c1 | – | – | – | – | – | 31 | –
CC(C)n1c(-c2ccc(C(C)(C)C)cc2)n[nH]c1=S | – | – | – | – | – | 29.3 | –
O=[N+]([O-])c1ccc(Nc2nc(N/N=C\c3ccc4c(c3)OCO4)nc(N3CCCCC3)n2)cc1 | – | – | – | – | – | 45 | –
O=C(Nc1ccc(Oc2ccc(NC(=O)Nc3ccc([N+](=O)[O-])cc3)cc2)cc1)Nc1ccc([N+](=O)[O-])cc1 | – | – | – | – | – | 32 | –
Cc1ccc(-c2cc(-c3ccccc3Cl)c(C#N)c(N)n2)o1 | – | – | – | – | – | 68 | 57
Cc1cccn2c(=O)c3cc(C#N)c(=NC(=O)c4cccs4)n(CC(C)C)c3nc12 | – | – | – | – | – | – | ·
CCOc1ccc(CCN2C(=O)C(=O)N([C@@H](Cc3ccccc3)CN3CCC[C@H]3CN3C(=O)C(=O)NC[C@@H]3Cc3ccccc3)C[C@@H]2Cc2ccc(O)cc2)cc1 | – | – | · | · | · | 71 | –
Cc1cc(C)n(-c2nc(N(c3ccccc3)c3ccccc3)nc(-n3nc(C)cc3C)n2)n1 | – | – | – | – | – | 42 | –
Cc1ccc2nc3c(cc2c1)CN(Cc1ccco1)C(=NCC1CCCO1)S3 (stereo unspecified) | – | – | – | – | – | 45 | –
CN(Cc1ccccc1)C(=O)C1CCN(S(=O)(=O)c2cc([N+](=O)[O-])ccc2Cl)CC1 | – | – | – | – | – | – | ·
O=C(Cc1n[nH]c(=O)c2ccccc12)N1CCN(c2ccc(F)cc2)CC1 | – | – | – | – | – | – | ·
Cc1ccc(-c2nnn(CC(=O)N(CCCO)C(C(=O)NC3CCCC3)c3ccc(F)cc3)n2)o1 (stereo unspecified) | – | – | – | – | – | – | ·
Cn1cnc(C(=O)NCc2ccc(CNC(=O)OC(C)(C)C)cc2)c1C(=O)NCc1ccc(CNC(=O)OC(C)(C)C)cc1 | – | – | – | – | – | 32.9 | –
CC1(C(=O)Nc2cccc(Oc3ccccc3)c2)CCN1Cc1cccc2c1OCO2 (stereo unspecified) | – | – | – | · | – | – | ·
CCCn1c(C(C)Nc2nc(-c3ccc(Cl)c([N+](=O)[O-])c3)cs2)nc2cc(Cl)c(N3CCCCC3)cc21 (stereo unspecified) | – | – | – | – | – | 33.4 | –
CC(C)CCN1CCN(Cc2nc(-c3ccc(F)cc3)cs2)CC1CCO (stereo unspecified) | – | – | – | – | – | – | ·
COc1ccccc1Nc1ncc(-c2cccs2)s1 | – | – | – | – | – | 40 | –
O=C(N/N=C/c1ccc([N+](=O)[O-])o1)c1cn(-c2ccccc2)nc1-c1ccccc1 | – | – | – | – | – | 31 | –
